Converted amounts (≈) assume the structure as drawn.
Assays:
[1] = Toxicity in Swiss mouse infected with Plasmodium berghei ANKA assessed as change in body weight at 50 mg/kg, ip administered once daily for 5 days measured on 4 days post infection (reference value: 100%); assay type: organism-based; settings: in vivo, 96 h
Plasmodium berghei [2] = experiment: Antimalarial activity against Plasmodium berghei ANKA infected in Swiss mouse assessed as mean survival days at 50 mg/kg, ip administered once daily for 5 days (reference value: 11.2 day); assay type: functional
Plasmodium berghei [3] = experiment: Antimalarial activity against Plasmodium berghei ANKA infected in Swiss mouse assessed as suppression of parasitaemia at 50 mg/kg, ip administered once daily for […] measured on 4 days post infection by flow cytometry relative to control; assay type: functional
[4] = Toxicity in Swiss mouse infected with Plasmodium berghei ANKA assessed as change in body weight at 50 mg/kg, ip administered once daily for 5 days measured on 7 days post infection (reference value: 89%); assay type: organism-based; settings: in vivo, 168 h
[5] = Toxicity in Swiss mouse infected with Plasmodium berghei ANKA assessed as change in body weight at 50 mg/kg, ip administered once daily for 5 days measured on 14 days post infection (reference value: 75%); assay type: organism-based; settings: in vivo, 336 h
[6] = Toxicity in Swiss mouse infected with Plasmodium berghei ANKA assessed as change in body weight at 50 mg/kg, ip administered once daily for 5 days measured on 11 days post infection (reference value: 81%); assay type: organism-based; settings: in vivo, 264 h
Plasmodium berghei [7] = experiment: Antimalarial activity against Plasmodium berghei ANKA infected in Swiss mouse assessed as parasitaemia at 50 mg/kg, ip administered once daily for 5 days measured on 14 days post infection by flow cytometry (reference value: 64.6%); assay type: functional
Plasmodium berghei [8] = experiment: Antimalarial activity against Plasmodium berghei ANKA infected in Swiss mouse assessed as parasitaemia at 50 mg/kg, ip administered once daily for 5 days measured on 11 days post infection by flow cytometry (reference value: 44%); assay type: functional
Outline: (§1)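 Mice infected with P. berghei GFP ANKA strain were dosed intraperitoneally once daily for 5 consecutive days, at 50 mg/kg for test compounds or 10 mg/kg for chloroquine as the reference. Parasitemia was measured in surviving animals on days 4, 7, 11 and 14 post infection by flow cytometry, using 10 μL blood in 2000 μL PBS. Percent reduction was calculated against vehicle-treated infected controls.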

Plasmodium berghei [9] = experiment: Antimalarial activity against Plasmodium berghei ANKA infected in Swiss mouse assessed as parasitaemia at 50 mg/kg, ip administered once daily for 5 days measured on 4 days post infection by flow cytometry (reference value: 17.1%); assay type: functional; outline: as §1
Plasmodium berghei [10] = experiment: Antimalarial activity against Plasmodium berghei ANKA infected in Swiss mouse assessed as parasitaemia at 50 mg/kg, ip administered once daily for 5 days measured on 7 days post infection by flow cytometry (reference value: 19%); assay type: functional; outline: as §1
MRC5 = experiment: Cytotoxicity against human MRC5 cells after 24 hrs by resazurin dye based assay; assay type: cell-based; settings: MRC5, 24 h
Outline: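 MRC-5 human lung fibroblasts were grown in DMEM with 10% heat-inactivated FCS at 37 °C, 5% CO2. Cells were seeded at 4 x 10^4 per well and allowed to recover for at least 24 h, then exposed for 24 h to a two-fold dilution series (128 to 0.5 µM final). Cells were PBS-washed and incubated with resazurin for 3 h, and fluorescence was read at 560/590 nm. Tamoxifen served as positive control.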

[11] = system: Mycobacterium tuberculosis; experiment: Antitubercular activity against Mycobacterium tuberculosis H37Rv after 7 days by Resazurin microtitre assay; assay type: functional; settings: 168 h
Outline: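 Resazurin microtiter assay with M. tuberculosis H37Rv in Middlebrook 7H9 + 10% OADC + 0.5% glycerol + 0.1% casitone. Two-fold dilutions, final 50 to 3.12 µM. Inoculum from LJ subculture at McFarland 1, diluted 1:10. 7 days at 37 °C, normal atmosphere, then resazurin overnight. MIC is the lowest concentration preventing the blue-to-pink change, read visually.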

Plasmodium falciparum = experiment: Antiplasmodial activity against chloroquine-resistant Plasmodium falciparum K1 infected in human erythrocytes measured after 72 hrs Malstat/NBT reagent based assay; assay type: functional, organism-based; settings: K1, 72 h
Outline: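 Infected human red blood cells (1% parasitaemia, 2% haematocrit) incubated 72 h with compound, then frozen at -20 °C. Growth read by Malstat: haemolysate with Malstat reagent 15 min RT, then NBT/PES 2 h RT in dark, absorbance at 655 nm. Chloroquine positive control. IC50 reported.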

[12] = system: Mycobacterium tuberculosis; experiment: Antitubercular activity against Mycobacterium tuberculosis H37Rv ATCC 27294 after 1 to 2 weeks; assay type: functional
Plasmodium berghei [13] = experiment: Antimalarial activity against Plasmodium berghei ANKA infected in Swiss mouse assessed as suppression of parasitaemia at 10 mg/kg, ip administered once daily for 5 days measured on 4 days post infection by flow cytometry relative to control; assay type: functional; outline: as §1
[14] = Toxicity in Swiss mouse infected with Plasmodium berghei ANKA assessed as change in body weight at 10 mg/kg, ip administered once daily for 5 days measured on 4 days post infection (reference value: 100%); assay type: organism-based; settings: in vivo, 96 h
[15] = Toxicity in Swiss mouse infected with Plasmodium berghei ANKA assessed as change in body weight at 10 mg/kg, ip administered once daily for 5 days measured on 11 days post infection (reference value: 81%); assay type: organism-based; settings: in vivo, 264 h
Plasmodium berghei [16] = experiment: Antimalarial activity against Plasmodium berghei ANKA infected in Swiss mouse assessed as mean survival days at 10 mg/kg, ip administered once daily for 5 days (reference value: 11.2 day); assay type: functional
Plasmodium berghei [17] = experiment: Antimalarial activity against Plasmodium berghei ANKA infected in Swiss mouse assessed as parasitaemia at 10 mg/kg, ip administered once daily for 5 days measured on 7 days post infection by flow cytometry (reference value: 19%); assay type: functional; outline: as §1
Plasmodium berghei [18] = experiment: Antimalarial activity against Plasmodium berghei ANKA infected in Swiss mouse assessed as parasitaemia at 10 mg/kg, ip administered once daily for 5 days measured on 11 days post infection by flow cytometry (reference value: 44%); assay type: functional; outline: as §1
Plasmodium berghei [19] = experiment: Antimalarial activity against Plasmodium berghei ANKA infected in Swiss mouse assessed as parasitaemia at 10 mg/kg, ip administered once daily for 5 days measured on 4 days post infection by flow cytometry (reference value: 17.1%); assay type: functional; outline: as §1
[20] = Toxicity in Swiss mouse infected with Plasmodium berghei ANKA assessed as change in body weight at 10 mg/kg, ip administered once daily for 5 days measured on 7 days post infection (reference value: 89%); assay type: organism-based; settings: in vivo, 168 h

| SMILES | IC50 (MRC5) | MIC [11] | IC50 (Plasmodium falciparum) | other results |
| --- | --- | --- | --- | --- |
| CC(C)OC(=O)OCOP(=O)(CCCC(=O)N(C)O)OCOC(=O)OC(C)C | – | – | – | Activity [1]: 104%; MSD (Plasmodium berghei [2]): 15.3 days; Activity (Plasmodium berghei [3]): 99%; Activity [4]: 105%; Activity [5]: 100%; Activity [6]: 105%; Activity (Plasmodium berghei [7]): 16.4%; Activity (Plasmodium berghei [8]): 3.7%; Activity (Plasmodium berghei [9]): 0.2%; Activity (Plasmodium berghei [10]): 0.04% |
| CCOC(=O)[C@@H](N)Cc1ccc(OP(=O)(CCCC(=O)N(C)O)Oc2ccc(C[C@H](N)C(=O)OCC)cc2)cc1 | > 64 µM | > 50 µM | 0.23 µM | – |
| CC(C)C[C@H](NP(=O)(CCCC(=O)N(C)O)N[C@@H](CC(C)C)C(=O)OC(C)C)C(=O)OC(C)C | > 64 µM | > 50 µM | 4.97 µM | – |
| CCOC(=O)[C@H](C)NP(=O)(CCCC(=O)N(C)O)N[C@@H](C)C(=O)OCC | > 64 µM | 20 µM (≈ 7.91 µg/mL) | 5.06 µM | – |
| CCOC(=O)[C@H](CC(C)C)NP(=O)(CCCC(=O)N(C)O)N[C@@H](CC(C)C)C(=O)OCC | > 64 µM | 50 µM (≈ 24 µg/mL) | 3.91 µM | – |
| CC(C)C[C@H](NP(=O)(CCCC(=O)N(C)O)N[C@@H](CC(C)C)C(=O)OC1CCCCC1)C(=O)OC1CCCCC1 | 7.65 µM | > 50 µM | 4.56 µM | – |
| CCOC(=O)[C@@H]1CCCN1P(=O)(CCCC(=O)N(C)O)N1CCC[C@H]1C(=O)OCC | > 64 µM | > 50 µM | 10.2 µM | – |
| CCOC(=O)[C@H](C)NP(=O)(N[C@@H](C)C(=O)OCC)C(CCC(=O)N(C)O)c1ccc(Cl)c(Cl)c1 (stereo not given in full) | > 64 µM | > 50 µM | > 36.6 µM | – |
| CCOC(=O)[C@H](CCCCN)NP(=O)(CCCC(=O)N(C)O)N[C@@H](CCCCN)C(=O)OCC | > 64 µM | > 50 µM | 0.96 µM | Activity [1]: 99%; MSD (Plasmodium berghei [2]): 8.7 days; Activity (Plasmodium berghei [3]): 0.6%; Activity [4]: 79%; Activity [6]: 67%; Activity (Plasmodium berghei [8]): 34.7%; Activity (Plasmodium berghei [9]): 17.1%; Activity (Plasmodium berghei [10]): 30.1% |
| CCOC(=O)[C@@H](NP(=O)(CCCC(=O)N(C)O)N[C@H](C(=O)OCC)[C@@H](C)CC)[C@@H](C)CC | > 64 µM | > 50 µM | 2 µM | – |
| CCOC(=O)[C@H](Cc1ccccc1)NP(=O)(CCCC(=O)N(C)O)N[C@@H](Cc1ccccc1)C(=O)OCC | > 64 µM | > 50 µM | 4.71 µM | – |
| CCCCCOC(=O)[C@H](CC(C)C)NP(=O)(CCCC(=O)N(C)O)N[C@@H](CC(C)C)C(=O)OCCCCC | 7.46 µM | > 50 µM | 2.37 µM | – |
| CC(C)C[C@H](NP(=O)(CCCC(=O)N(C)O)N[C@@H](CC(C)C)C(=O)OCc1ccccc1)C(=O)OCc1ccccc1 | 7.94 µM | > 50 µM | 2.02 µM | – |
| CCOC(=O)[C@@H](NP(=O)(CCCC(=O)N(C)O)N[C@H](C(=O)OCC)C(C)C)C(C)C | > 64 µM | > 50 µM | 12.7 µM | – |
| COC(=O)[C@H](CC(C)C)NP(=O)(CCCC(=O)N(C)O)N[C@@H](CC(C)C)C(=O)OC | > 64 µM | > 50 µM | 1.76 µM | – |
| CCOC(=O)[C@H](Cc1ccc(OP(=O)(Oc2ccc(C[C@H](NC(C)=O)C(=O)OCC)cc2)C(CCC(=O)N(C)O)c2ccc(Cl)c(Cl)c2)cc1)NC(C)=O (stereo not given in full) | 36.9 µM | > 50 µM | > 41.1 µM | – |
| CCOC(=O)[C@H](Cc1ccc(OP(=O)(CCCC(=O)N(C)O)Oc2ccc(C[C@H](NC(C)=O)C(=O)OCC)cc2)cc1)NC(C)=O | > 64 µM | > 50 µM | 0.31 µM | Activity [1]: 102%; MSD (Plasmodium berghei [2]): 12.7 days; Activity (Plasmodium berghei [3]): 82%; Activity [4]: 104%; Activity [5]: 69%; Activity [6]: 86%; Activity (Plasmodium berghei [7]): 32.6%; Activity (Plasmodium berghei [8]): 29.2%; Activity (Plasmodium berghei [9]): 3%; Activity (Plasmodium berghei [10]): 6.5% |
| CC(=O)N(CCCP(=O)(OCOC(=O)OC(C)(C)C)OCOC(=O)OC(C)(C)C)OCc1ccc(-c2ccccc2)cc1 | – | – | – | MIC [12]: 5.3 to 21 µM (≈ 3.31 to 13.1 µg/mL) |
| CCN(CC)CCCC(C)Nc1ccnc2cc(Cl)ccc12 (stereo not given) [CHLOROQUINE] | – | – | – | Activity (Plasmodium berghei [13]): 98.6%; Activity [14]: 99%; Activity [15]: 101%; MSD (Plasmodium berghei [16]): 14 days; Activity (Plasmodium berghei [17]): 0.6%; Activity (Plasmodium berghei [18]): 11.9%; Activity (Plasmodium berghei [19]): 0.2%; Activity [20]: 101% |
